Reference: ChEMBL document CHEMBL3525900, “Pharmacokinetics, distribution, and metabolism of [14C]sunitinib in rats, monkeys, and humans” (Drug Metab Dispos, 2012)

Assays:
[1] = Tmax in female cynomolgus monkey plasma at 6 mg/kg, po administered as single dose by LC/MS/MS analysis; assay type: ADME, organism-based, Macaca fascicularis; design: dose 6 mg/kg, dosed compound name [14C]Sunitinib, route oral
[2] = Drug excretion in feces of human at 50 mg, po administered as single dose by liquid scintillation counting; conditions: in vivo
[3] = Clearance in female Sprague-Dawley rat plasma at 5 mg/kg, iv administered as single dose by LC/MS/MS analysis; assay type: ADME, organism-based; design: dose 5 mg/kg, dosed compound name [14C]Sunitinib, route intravenous
Procedure, shortened: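 Female rats (5) were given a single tail-vein bolus of [14C]sunitinib L-malate at 5 mg/kg free base (50 µCi/kg). […] Parameters were noncompartmental, with AUC by the linear trapezoidal rule.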

[4] = Drug excretion in feces of male Sprague-Dawley rat at 15 mg/kg, po administered as single dose by liquid scintillation counting; assay type: ADME, organism-based; design: dose 15 mg/kg, dosed compound name [14C]Sunitinib, route oral; conditions: in vivo
[5] = Cmax in female Sprague-Dawley rat plasma at 15 mg/kg, po administered as single dose by LC/MS/MS analysis; assay type: ADME, organism-based; design: dose 15 mg/kg, dosed compound name [14C]Sunitinib, route oral
Procedure, shortened: (§1)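 Single dose of [14C]sunitinib L-malate as free base, 50 µCi/kg. IV dose was 5 mg/kg by tail vein in 5 females. Oral dose was 15 mg/kg by gavage in 3 females and 3 males. Total radioactivity was by scintillation counting. […] Cmax was read from raw data, t½ by log-linear regression, AUC by linear trapezoidal rule.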

[6] = Drug excretion in feces of male cynomolgus monkey at 6 mg/kg, po administered as single dose by liquid scintillation counting; assay type: ADME, organism-based, Macaca fascicularis; design: dose 6 mg/kg, dosed compound name [14C]Sunitinib, route oral; conditions: in vivo
[7] = Cmax in human plasma at 50 mg, po administered as single dose by LC/MS/MS analysis; assay type: ADME, organism-based; design: dose 50 mg, route oral, dosed compound name [14C]Sunitinib
Procedure, shortened: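 This was an open-label, single-dose, single-centre phase I study in eight male subjects. Each received one oral 50 mg dose of [14C]sunitinib (100 µCi). Plasma sunitinib was measured by a validated LC-MS-MS method. Cmax was read directly from the raw concentration–time data.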

[8] = AUC (0 to infinity) in male cynomolgus monkey plasma at 6 mg/kg, po administered as single dose by LC/MS/MS analysis; assay type: ADME, organism-based, Macaca fascicularis; design: time infinity, dose 6 mg/kg, dosed compound name [14C]Sunitinib, route oral
Procedure, shortened: (§2)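 Cynomolgus monkeys of both sexes received one oral gavage of [14C]sunitinib L-malate at 6 mg/kg (37 µCi/kg). Femoral-vein blood was taken into heparin from 0.5 to 336 h. Plasma was kept cold and protected from light, then stored at -80 °C. Total radioactivity was by scintillation counting and sunitinib by methanol-extraction LC-MS-MS. Cmax was from raw data, t½ from the log-linear terminal slope, AUC(0-∞) by linear trapezoidal rule.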

[9] = AUC (0 to infinity) in female Sprague-Dawley rat plasma at 15 mg/kg, po administered as single dose by LC/MS/MS analysis; assay type: ADME, organism-based; design: time infinity, dose 15 mg/kg, dosed compound name [14C]Sunitinib, route oral; procedure, shortened: as §1
[10] = Tmax in human plasma at 50 mg, po administered as single dose by LC/MS/MS analysis; assay type: ADME, organism-based; design: dosed compound name [14C]Sunitinib
[11] = Tmax in male cynomolgus monkey plasma at 6 mg/kg, po administered as single dose by LC/MS/MS analysis; assay type: ADME, organism-based, Macaca fascicularis; design: dose 6 mg/kg, dosed compound name [14C]Sunitinib, route oral
[12] = Tmax in male Sprague-Dawley rat plasma at 15 mg/kg, po administered as single dose by LC/MS/MS analysis; assay type: ADME, organism-based; design: dose 15 mg/kg, dosed compound name [14C]Sunitinib, route oral
[13] = Drug excretion in feces of female Sprague-Dawley rat at 15 mg/kg, po administered as single dose by liquid scintillation counting; assay type: ADME, organism-based; design: dose 15 mg/kg, dosed compound name [14C]Sunitinib, route oral; conditions: in vivo
[14] = Drug excretion in feces of female Sprague-Dawley rat at 5 mg/kg, iv administered as single dose by liquid scintillation counting; assay type: ADME, organism-based; design: dose 5 mg/kg, dosed compound name [14C]Sunitinib, route intravenous; conditions: in vivo
[15] = Apparent oral clearance in human plasma at 50 mg, po administered as single dose by LC/MS/MS analysis; assay type: ADME, organism-based; design: dosed compound name [14C]Sunitinib
[16] = Terminal half life in male cynomolgus monkey plasma at 6 mg/kg, po administered as single dose by LC/MS/MS analysis; assay type: ADME, organism-based, Macaca fascicularis; design: dose 6 mg/kg, dosed compound name [14C]Sunitinib, route oral; conditions: read-out: beta t1/2 (converted)
[17] = AUC (0 to infinity) in female Sprague-Dawley rat plasma at 5 mg/kg, iv administered as single dose by LC/MS/MS analysis; assay type: ADME, organism-based; design: time infinity, dose 5 mg/kg, dosed compound name [14C]Sunitinib, route intravenous; procedure, shortened: as §1
[18] = Drug excretion in urine of female cynomolgus monkey at 6 mg/kg, po administered as single dose by liquid scintillation counting; assay type: ADME, organism-based, Macaca fascicularis; design: dose 6 mg/kg, dosed compound name [14C]Sunitinib, route oral; conditions: in vivo
[19] = Apparent terminal half life in male Sprague-Dawley rat plasma at 15 mg/kg, po administered as single dose by LC/MS/MS analysis; assay type: ADME, organism-based; design: dose 15 mg/kg, dosed compound name [14C]Sunitinib, route oral; conditions: read-out: t1/2 lambda z (converted); procedure, shortened: as §1
[20] = Drug excretion in urine of male Sprague-Dawley rat at 15 mg/kg, po administered as single dose by liquid scintillation counting; assay type: ADME, organism-based; design: dose 15 mg/kg, dosed compound name [14C]Sunitinib, route oral; conditions: in vivo
[21] = Cmax in male cynomolgus monkey plasma at 6 mg/kg, po administered as single dose by LC/MS/MS analysis; assay type: ADME, organism-based, Macaca fascicularis; design: dose 6 mg/kg, dosed compound name [14C]Sunitinib, route oral
Procedure, shortened: (§3)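 Cynomolgus monkeys were given a single oral gavage of [14C]sunitinib L-malate at 6 mg/kg (37 µCi/kg). Heparinized femoral-vein blood was taken at pre-dose and 0.5–336 h. […] Cmax was read directly from the raw concentration data.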

[22] = AUC (0 to infinity) in female cynomolgus monkey plasma at 6 mg/kg, po administered as single dose by LC/MS/MS analysis; assay type: ADME, organism-based, Macaca fascicularis; design: time infinity, dose 6 mg/kg, dosed compound name [14C]Sunitinib, route oral; procedure, shortened: as §2
[23] = Drug excretion in urine of human at 50 mg, po administered as single dose by liquid scintillation counting; conditions: in vivo
[24] = Drug excretion in urine of male cynomolgus monkey at 6 mg/kg, po administered as single dose by liquid scintillation counting; assay type: ADME, organism-based, Macaca fascicularis; design: dose 6 mg/kg, dosed compound name [14C]Sunitinib, route oral; conditions: in vivo
[25] = AUC (0 to infinity) in human plasma at 50 mg, po administered as single dose by LC/MS/MS analysis; assay type: ADME, organism-based; design: dose 50 mg, route oral, time infinity, dosed compound name [14C]Sunitinib
Procedure, shortened: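 Open-label phase I study in 8 subjects given one 50 mg oral dose of [14C]sunitinib (100 µCi). Plasma total radioactivity was counted by scintillation on triplicate 0.25 mL aliquots. Sunitinib was quantified by LC-MS-MS. Noncompartmental analysis: Cmax read directly, terminal t½ = ln(2)/slope of the log-concentration regression, AUC by linear trapezoidal rule to the last detectable concentration.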

[26] = Drug excretion in urine of female Sprague-Dawley rat at 5 mg/kg, iv administered as single dose by liquid scintillation counting; assay type: ADME, organism-based; design: dose 5 mg/kg, dosed compound name [14C]Sunitinib, route intravenous; conditions: in vivo
[27] = AUC (0 to infinity) in male Sprague-Dawley rat plasma at 15 mg/kg, po administered as single dose by LC/MS/MS analysis; assay type: ADME, organism-based; design: time infinity, dose 15 mg/kg, dosed compound name [14C]Sunitinib, route oral; procedure, shortened: as §1
[28] = Apparent terminal half life in female Sprague-Dawley rat plasma at 15 mg/kg, po administered as single dose by LC/MS/MS analysis; assay type: ADME, organism-based; design: dose 15 mg/kg, dosed compound name [14C]Sunitinib, route oral; conditions: read-out: t1/2 lambda z (converted); procedure, shortened: as §1
[29] = Cmax in female Sprague-Dawley rat plasma at 5 mg/kg, iv administered as single dose by LC/MS/MS analysis; assay type: ADME, organism-based; design: dose 5 mg/kg, dosed compound name [14C]Sunitinib, route intravenous; procedure, shortened: as §1
[30] = Cmax in female cynomolgus monkey plasma at 6 mg/kg, po administered as single dose by LC/MS/MS analysis; assay type: ADME, organism-based, Macaca fascicularis; design: dose 6 mg/kg, dosed compound name [14C]Sunitinib, route oral; procedure, shortened: as §3
[31] = Cmax in male Sprague-Dawley rat plasma at 15 mg/kg, po administered as single dose by LC/MS/MS analysis; assay type: ADME, organism-based; design: dose 15 mg/kg, dosed compound name [14C]Sunitinib, route oral; procedure, shortened: as §1
[32] = Apparent terminal half life in female Sprague-Dawley rat plasma at 5 mg/kg, iv administered as single dose by LC/MS/MS analysis; assay type: ADME, organism-based; design: dose 5 mg/kg, dosed compound name [14C]Sunitinib, route intravenous; conditions: read-out: t1/2 lambda z (converted); procedure, shortened: as §1
[33] = Drug excretion in urine of female Sprague-Dawley rat at 15 mg/kg, po administered as single dose by liquid scintillation counting; assay type: ADME, organism-based; design: dose 15 mg/kg, dosed compound name [14C]Sunitinib, route oral; conditions: in vivo
[34] = Drug excretion in feces of female cynomolgus monkey at 6 mg/kg, po administered as single dose by liquid scintillation counting; assay type: ADME, organism-based, Macaca fascicularis; design: dose 6 mg/kg, dosed compound name [14C]Sunitinib, route oral; conditions: in vivo
[35] = Terminal half life in human plasma at 50 mg, po administered as single dose by LC/MS/MS analysis; assay type: ADME, organism-based; design: dosed compound name [14C]Sunitinib; conditions: read-out: beta t1/2 (converted)
[36] = Volume of distribution at steady state in female Sprague-Dawley rat plasma at 5 mg/kg, iv administered as single dose by LC/MS/MS analysis; assay type: ADME, organism-based; design: dose 5 mg/kg, dosed compound name [14C]Sunitinib, route intravenous; conditions: read-out: Vdss
[37] = Retention time of compound by LC/MS/MS analysis; assay type: physicochemical; design: dosed compound name [14C]Sunitinib
[38] = Terminal half life in female cynomolgus monkey plasma at 6 mg/kg, po administered as single dose by LC/MS/MS analysis; assay type: ADME, organism-based, Macaca fascicularis; design: dose 6 mg/kg, dosed compound name [14C]Sunitinib, route oral; conditions: read-out: beta t1/2 (converted)
[39] = Tmax in female Sprague-Dawley rat plasma at 15 mg/kg, po administered as single dose by LC/MS/MS analysis; assay type: ADME, organism-based; design: dose 15 mg/kg, dosed compound name [14C]Sunitinib, route oral

CCN(CC)CCNC(=O)c1c(C)[nH]c(/C=C2\C(=O)Nc3ccc(F)cc32)c1C [SUNITINIB]
Tmax [1]: 4 h | Compound recovery [2]: 13.6% | clearance [3]: 13 mL/min/kg | Compound recovery [4]: 5.8% | Cmax [5]: 1250 ng/mL | Compound recovery [6]: 8.8% | Cmax [7]: 24.4 ng/mL | AUC(0-inf) [8]: 1450 ng·h/mL | AUC(0-inf) [9]: 24000 ng·h/mL | Tmax [10]: 8 h | Tmax [11]: 5 h | Tmax [12]: 3 h | Compound recovery [13]: 11.5% | Compound recovery [14]: 22.6% | CL/F [15]: 832 mL/min | half-life [16]: 18 h | AUC(0-inf) [17]: 7200 ng·h/mL | Compound recovery [18]: 0.2% | half-life [19]: 8 h | Compound recovery [20]: 0.5% | Cmax [21]: 92 ng/mL | AUC(0-inf) [22]: 1100 ng·h/mL | Compound recovery [23]: 6.4% | Compound recovery [24]: 0.2% | AUC(0-inf) [25]: 1060 ng·h/mL | Compound recovery [26]: 0.3% | AUC(0-inf) [27]: 11800 ng·h/mL | half-life [28]: 7.2 h | Cmax [29]: 1820 ng/mL | Cmax [30]: 83 ng/mL | Cmax [31]: 963 ng/mL | half-life [32]: 7.4 h | Compound recovery [33]: 0.6% | Compound recovery [34]: 9.2% | half-life [35]: 50.9 h | Vd [36]: 3.36 L/kg | Retention_time [37]: 4 min | half-life [38]: 16 h | Tmax [39]: 4 h
